Drawing on ChEMBL document CHEMBL1122229, “alpha-adrenoreceptor reagents. 1. Synthesis of some 1,4-benzodioxans as selective presynaptic alpha 2-adrenoreceptor antagonists and potential antidepressants” (J Med Chem, 1983), this text covers Agonist potency, Selectivity and Antagonist potency for 33 molecules.

The source made the active and inactive calls. The rule behind the calls is not given here.

In test [1] the target is T1, Adrenergic receptor alpha-1 (Rattus norvegicus) (UniProt P15823+P23944+P43140). In words: In vitro postsynaptic agonist potency at alpha-1 adrenergic receptor in rat anococcygeus muscle relative to phenylephrine; IA means inactive. Format: functional, tissue-based. In short, it runs like this: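 Rat anococcygeus muscle (male Sprague–Dawley rats, 200–250 g) suspended at 0.5 g initial tension in a 50-mL organ bath. […] Standard dose-response curves were run before and after the analogue's curve.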

Test [2] deals with T1, Adrenergic receptor alpha-1 (Rattus norvegicus). The test is described as follows: Ratio of presynaptic antagonist potency to postsynaptic antagonist potency. Format: functional.
The target in test [3] is T2, Adrenergic receptor alpha-2 (Rattus norvegicus) (UniProt P22086+P19328+P22909). The test is described as follows: In vitro presynaptic agonist potency at alpha-2 adrenergic receptor in rat or mouse vas deferens relative to clonidine; IA means inactive. In kind it is functional, tissue-based. The method in brief: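 Field-stimulated rat or mouse vas deferens (Krebs, 30 °C, 95% O2/5% CO2, 3-ms pulses at 0.1 Hz) with isometric twitch recording. […] Standard dose-response curves were run before and after the analogue's curve.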

In test [4] the target is T1, Adrenergic receptor alpha-1 (Rattus norvegicus). In words: In vitro postsynaptic antagonist potency at alpha-1 adrenergic receptor in rat anococcygeus relative to compound 5 (RX781094). Format: functional.
The target of test [5] is T2, Adrenergic receptor alpha-2 (Rattus norvegicus). The test is described as follows: In vitro presynaptic antagonist potency at alpha-2 adrenergic receptor in rat or mouse vas deferens relative to compound 5 (RX781094). Format: functional, tissue-based. The method in brief:
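Prostatic halves of rat vas deferens (male Sprague–Dawley rats, 200–250 g; Krebs, 30 °C, 95% O2/5% CO2; 3-ms, 40 V, 0.1 Hz field pulses) or mouse vas deferens (Mg-free Krebs, 30 °C; 3-ms pulses, 0.1 Hz, 100–140 V) were used, with isometric twitch recording. […] The concentration giving 50% reversal was compared with the RX781094 standard in the same tissue.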

For test [6], the system named is Alpha-2 adrenergic receptor (Rattus norvegicus). In words: In vitro presynaptic agonist potency at alpha-2 adrenergic receptor in rat or mouse vas deferens relative to clonidine; Inactive.
The target in test [7] is T1, Adrenergic receptor alpha-1 (Rattus norvegicus). In words: In vitro postsynaptic agonist potency at alpha-1 adrenergic receptor in rat anococcygeus muscle relative to phenylephrine. In kind it is functional, tissue-based.
A short description of test [8]: In vitro antagonism at Alpha-2 adrenergic receptor in rat or mouse vas deferens relative to RX781094. Format: functional. In short, it runs like this:
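Prostatic half of vas deferens from male Sprague–Dawley rats (200–250 g; Krebs, 30 °C, 95% O2/5% CO2, 0.1 Hz, 3-ms, 40 V) or from mice (magnesium-free Krebs, 100–140 V). Tension 0.5 g; isometric twitch recording. […] The concentration giving 50% reversal of the inhibition was compared with standard 5 in the same tissue.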

For test [9], the target named is T1, Adrenergic receptor alpha-1 (Rattus norvegicus). In words: In vitro postsynaptic antagonist potency at alpha-1 adrenergic receptor in rat anococcygeus relative to compound 5 (RX781094); IA means compound is inactive. Format: functional.
Test [10] shares this target. In words: In vitro postsynaptic antagonist potency at alpha-1 adrenergic receptor in rat anococcygeus relative to compound 5 (RX781094); AG means compound is agonist. Format: functional. To be noted: filed as agonist.
Test [11] deals with T2, Adrenergic receptor alpha-2 (Rattus norvegicus). The test is described as follows: In vitro presynaptic agonist potency at alpha-2 adrenergic receptor in rat or mouse vas deferens relative to clonidine. Format: functional, tissue-based. The method in brief: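 Field-stimulated rat or mouse vas deferens under 0.5 g tension, at 0.1 Hz with 3-ms pulses, 30 °C, gassed with 95% O2/5% CO2. Contractions were recorded isometrically. Standard dose-response curves were run before and after each analogue curve. Potency was expressed relative to the standard in the same experiment.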

With `c1ccc2c(c1)OCC(c1ncc[nH]1)O2` (stereo unspecified), the Agonist potency entry in test [1] and in test [3] was “inactive” throughout. The Selectivity in [2] stood at 0.1. In addition, the Antagonist potency amounted to 0.01 in test [4] and 0.001 in test [5].
`Clc1cc2c(cc1Cl)OC(C1=NCCN1)CO2` (stereo unspecified): the Agonist potency entry in [1] and in [6] was “inactive” each time. In [2], the Selectivity is 0.01. The Antagonist potency came out at 0.3 in test [4] and 0.003 in [5].
Regarding `COc1cccc2c1OCC(C1=NCCN1)O2` (stereo unspecified), the Agonist potency in test [7] is 5. Also, the Antagonist potency in test [8] is listed as 0.001. Also, the Agonist potency result in [3] is “inactive”. In addition, in test [9], the Antagonist potency result is “inactive”.
As to `Cc1cccc2c1OC(C1=NCCN1)CO2` (stereo unspecified), the Agonist potency in test [7] came out at 2.1; in test [11], 0.01. The Antagonist potency result in test [10] was “Agonist”; in [5], 0.5.
For the molecule `COc1cccc(OC)c1OCC/N=C(\N)C1COc2ccccc2O1` (stereo unspecified), the Agonist potency entry in test [1] is “inactive”. Also, in [2], the Selectivity is 0.01. Also, the Agonist potency in test [11] was 0.0001. The Antagonist potency in [4] was 0.1; in test [5], 0.001.
`Clc1ccc2c(c1)OCC(C1=NCCN1)O2` (stereo unspecified) had an Agonist potency in [7] of 0.005. Besides, the Antagonist potency worked out at 0.01 in [8] and 1 in [4]. Also, the Selectivity in test [2] was 0.01. Moreover, in [6], the Agonist potency result was “inactive”.
`CN1CCN=C1C1COc2ccccc2O1` (stereo unspecified): the Agonist potency entry in test [1] and in [3] was “inactive” in each case. Also, in [2], the Selectivity is 0.003. In addition, the Antagonist potency came to 0.1 in test [4] and 0.0003 in test [5].
In test [7], `N=C(N)C1COc2ccccc2O1` (stereo unspecified) came in with an Agonist potency of 0.05. The Agonist potency result in test [3] was “inactive”. The same molecule registered an Antagonist potency in test [5] of 0.01.
In turn, `Brc1ccc2c(c1)OCC(C1=NCCN1)O2` (stereo unspecified) yielded an Agonist potency in test [7] of 0.05. The same molecule came in with an Antagonist potency in test [8] of 0.01. The Agonist potency entry in test [6] is “inactive”. The Antagonist potency entry in test [9] is “inactive”.
With `Cc1ccc(C)c2c1OCC(C1=NCCN1)O2` (stereo unspecified), the Agonist potency in test [7] amounted to 2.5; in test [11] it was 0.19. Moreover, the Antagonist potency in test [8] is 0.005; in test [10], “Agonist”.
Regarding `c1ccc2c(c1)OCC(C1=NCCCN1)O2` (stereo unspecified), the Agonist potency result in test [1] and in test [3] was “inactive” throughout. In addition, the Selectivity in test [2] was 0.1. For the same molecule, the Antagonist potency in test [4] stood at 0.1; in [5] it was 0.01.
Take `N/C(=N\CCCO)C1COc2ccccc2O1` (stereo unspecified): the Agonist potency entry in [1] and in test [3] was “inactive” each time. Also, the Antagonist potency in test [4] was 0.024; in [5] it was under 0.001.
On to `N=C(NCCc1ccccc1)C1COc2ccccc2O1` (stereo unspecified), for which the Agonist potency result in [1] and in test [3] was “inactive” in each case. Besides, the Selectivity in test [2] was determined as 0.01. For the same molecule, the Antagonist potency in [4] was 0.03; in test [5] it was 0.0003.
Consider `Oc1cccc2c1OC(C1=NCCN1)CO2` (stereo unspecified), for which the Antagonist potency in test [8] worked out at 0.04; in [4], 0.2. The Agonist potency entry in test [1] and in test [3] was “inactive” throughout. For the same molecule, in [2], the Selectivity was found to be 0.2.
On to `Fc1ccc2c(c1)OCC(C1=NCCN1)O2` (stereo unspecified), for which the Antagonist potency in test [8] worked out at 0.01; in test [4] it was 0.1. For the same molecule, the Agonist potency entry in [1] and in test [6] was “inactive” each time. Moreover, in test [2], the Selectivity turned out to be 0.1.
For the molecule `Nc1noc(CC2COc3ccccc3O2)n1` (stereo unspecified), the Agonist potency result in test [1] and in test [3] was “inactive” in each case. The Antagonist potency in test [4] is under 0.023; in test [5], under 0.0003.
With `O=[N+]([O-])c1cccc2c1OC(C1=NCCN1)CO2` (stereo unspecified), the figures for the Antagonist potency in test [8] and in test [4] were 0.02 and 0.09, respectively. Further, the Agonist potency entry in test [1] and in [3] was “inactive” throughout. In test [2], the Selectivity stood at 0.22.
In the case of `COc1cccc2c1OC(C1=NCCN1)CO2` (stereo unspecified), the Antagonist potency amounted to 0.12 in [8] and 0.9 in [4]. Moreover, the Agonist potency entry in test [1] and in [3] was “inactive” in each case. Also, the Selectivity in test [2] stood at 0.14.
With `O=[N+]([O-])c1ccc2c(c1)OCC(C1=NCCN1)O2` (stereo unspecified), the Antagonist potency was under 0.0003 in test [8] and under 0.02 in test [4]. Moreover, the Agonist potency entry in [1] and in [3] was “inactive” each time.
Turning to `c1ccc2c(c1)OCC(Cc1ncc[nH]1)O2` (stereo unspecified), the Agonist potency result in test [1] and in test [3] was “inactive” each time. Moreover, the Selectivity in test [2] is 0.016. The results for the Antagonist potency in test [4] and in test [5] were 0.25 and 0.004, respectively.
Take `c1ccc2c(c1)OCC(CC1=NCCN1)O2` (stereo unspecified): the Agonist potency result in test [1] and in test [3] was “inactive” in each case. The Selectivity in test [2] was 0.33. Further, the Antagonist potency in test [4] worked out at 0.14; in test [5] it was 0.045.
As to `CCCC/N=C(\NCCCC)C1COc2ccccc2O1` (stereo unspecified), the Agonist potency entry in [1] and in test [3] was “inactive” throughout. For the same molecule, the Selectivity in test [2] is 0.01. Also, the results for the Antagonist potency in test [4] and in test [5] were 0.1 and 0.001, respectively.
Regarding `Cc1cc2c(cc1C)OC(C1=NCCN1)CO2` (stereo unspecified), the Antagonist potency in test [8] was found to be 0.06; in test [4] it was 0.64. Moreover, the Agonist potency result in test [1] and in [6] was “inactive” in each case. In addition, the Selectivity in test [2] is 0.1.
With `N=C(C1COc2ccccc2O1)N1CCCCC1` (stereo unspecified), the Agonist potency entry in test [1] and in [3] was “inactive” throughout. In addition, the Selectivity in test [2] was 0.01. For the same molecule, the Antagonist potency in test [4] was determined as 0.01; in test [5], 0.0001.
Regarding `c1ccc2c(c1)OCC(c1nc3ccccc3[nH]1)O2` (stereo unspecified), the Agonist potency entry in [1] and in [3] was “inactive” each time. For the same molecule, the Antagonist potency was under 0.02 in test [4] and 0.0003 in [5].
In the case of `COc1ccc2c(c1)OCC(C1=NCCN1)O2` (stereo unspecified), the Agonist potency in test [7] is 0.005. This molecule also returned an Antagonist potency in test [8] of 0.006. For the same molecule, in test [3], the Agonist potency result was “inactive”.
`c1ccc2c(c1)OCC(Cn1ccnc1)O2` (stereo unspecified): the Agonist potency entry in test [1] and in [3] was “inactive” throughout. Further, the Antagonist potency in test [4] is under 0.023; in [5], 0.013.
For `CC1(C)CN=C(C2COc3ccccc3O2)N1` (stereo unspecified), the Agonist potency entry in test [1] and in [3] was “inactive” throughout. Further, the Selectivity in test [2] was 0.01. For the same molecule, the Antagonist potency in [4] came out at 0.01; in test [5], 0.0001.
For the molecule `c1ccc2cc3c(cc2c1)OCC(C1=NCCN1)O3` (stereo unspecified), the Agonist potency result in test [1] and in test [3] was “inactive” throughout. Moreover, in [2], the Selectivity turned out to be 0.1. For the same molecule, the Antagonist potency stood at 0.01 in test [4] and 0.001 in test [5].
Take `CC1CN=C(C2COc3ccccc3O2)N1` (stereo unspecified): the Agonist potency entry in test [1] and in test [3] was “inactive” each time. The Selectivity in test [2] turned out to be 0.003. In addition, the Antagonist potency in test [4] was 1; in test [5], 0.003.
`Clc1ccc(Cl)c2c1OCC(C1=NCCN1)O2` (stereo unspecified): the figures for the Agonist potency in [7] and in test [11] were 0.55 and 0.02, respectively. For the same molecule, the Antagonist potency entry was “Agonist” in [10] and 0.26 in [5].
Consider `COc1ccc2c(c1)OC(C1=NCCN1)CO2` (stereo unspecified), for which the Antagonist potency worked out at 0.02 in test [8] and 0.225 in test [4]. Further, the Agonist potency result in [1] and in test [3] was “inactive” throughout. Besides, the Selectivity in test [2] was 0.09.
For `CC(C)(C)c1ccc2c(c1)OCC(C1=NCCN1)O2` (stereo unspecified), the Agonist potency entry in test [1] and in test [3] was “inactive” each time. Further, the Selectivity in test [2] worked out at 0.1. In addition, the figures for the Antagonist potency in [4] and in test [5] were 0.1 and 0.01, respectively.
